In brackets after ≈: the same amount, converted by molar mass.
Key:
Streptococcus pneumoniae = experiment: Antibacterial activity against Streptococcus pneumoniae ATCC 49619 after 24 hrs by broth microdilution method; format: functional; conditions: ATCC 49619, 24 h
Outline: (§1)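 MIC by standard broth microdilution per NCCLS guidance. Strain panel: B. subtilis ATCC9372 and S. aureus ATCC25923 as standard susceptible strains, S. aureus ATCC29213 as […], S. pyogenes PS as penicillin-susceptible, S. pneumoniae ATCC49619 as standard susceptible, alongside Gram-negative strains.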

Staphylococcus aureus [1] = experiment: Antibacterial activity against Staphylococcus aureus ATCC 29213 after 24 hrs by broth microdilution method; format: functional; conditions: ATCC 29213, 24 h; outline: as §1
Staphylococcus aureus [2] = experiment: Antibacterial activity against Staphylococcus aureus ATCC 25923 after 24 hrs by broth microdilution method; format: functional; conditions: ATCC 25923, 24 h; outline: as §1
Pseudomonas aeruginosa = experiment: Antibacterial activity against Pseudomonas aeruginosa ATCC 27853 after 24 hrs by broth microdilution method; format: functional; conditions: ATCC 27853, 24 h; outline: as §1
[3] = test system: Escherichia coli ATCC 25922; experiment: Inhibition of FtsZ in Escherichia coli ATCC 25922 assessed as decrease in cell division by measuring lowest compound concentration at which bacterial filamentation is observed after 5 hrs by phase-contrast light microscopy
Outline: (§2)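 Cell division inhibition scored by cell morphology under phase-contrast light microscopy. B. subtilis ATCC9372, E. coli ATCC25922 and S. aureus ATCC25923 were exposed to compound. The lowest concentration giving filamentation (B. subtilis, E. coli) or ballooning (S. aureus) was recorded as the cell division inhibitory concentration.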

Streptococcus pyogenes = experiment: Antibacterial activity against penicillin-susceptible Streptococcus pyogenes after 24 hrs by broth microdilution method; format: functional; outline: as §1
Escherichia coli = experiment: Antibacterial activity against Escherichia coli ATCC 25922 after 24 hrs by broth microdilution method; format: functional; conditions: ATCC 25922, 24 h; outline: as §1
Staphylococcus aureus [4] = experiment: Antibacterial activity against penicillin-resistant Staphylococcus aureus clinical isolate after 24 hrs by broth microdilution method; format: functional
Bacillus subtilis [5] = experiment: Antibacterial activity against Bacillus subtilis ATCC 9372 after 24 hrs by broth microdilution method; format: functional; conditions: ATCC 9372, 24 h; outline: as §1
[6] = target: T1, Cell division protein FtsZ (Staphylococcus aureus) (UniProt P0A031); experiment: Inhibition of FtsZ in Staphylococcus aureus ATCC 25923 assessed as decrease in cell division by measuring lowest compound concentration at which bacterial ballooning is observed after 5 hrs by phase-contrast light microscopy; outline: as §2
T1 sequence (whole entry): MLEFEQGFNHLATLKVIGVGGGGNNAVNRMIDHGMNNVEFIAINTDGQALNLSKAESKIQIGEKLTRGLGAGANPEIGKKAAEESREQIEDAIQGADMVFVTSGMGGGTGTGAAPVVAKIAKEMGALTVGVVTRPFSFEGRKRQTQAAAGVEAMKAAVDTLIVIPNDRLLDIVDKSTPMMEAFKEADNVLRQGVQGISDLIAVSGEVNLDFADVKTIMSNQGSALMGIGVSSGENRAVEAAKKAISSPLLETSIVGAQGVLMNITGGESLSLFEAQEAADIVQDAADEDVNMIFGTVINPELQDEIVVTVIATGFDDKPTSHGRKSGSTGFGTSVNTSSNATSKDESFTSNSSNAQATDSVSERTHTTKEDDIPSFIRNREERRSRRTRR

Bacillus subtilis [7] = experiment: Inhibition of FtsZ in Bacillus subtilis ATCC 9372 assessed as decrease in cell division by measuring lowest compound concentration at which bacterial filamentation is observed after 5 hrs by phase-contrast light microscopy; outline: as §2

SMILES	MIC (Streptococcus pneumoniae)	MIC (Staphylococcus aureus [1])	MIC (Staphylococcus aureus [2])	MIC (Pseudomonas aeruginosa)	INH [3]	MIC (Streptococcus pyogenes)	MIC (Escherichia coli)	MIC (Staphylococcus aureus [4])	MIC (Bacillus subtilis [5])	INH [6]	INH (Bacillus subtilis [7])
NC(=O)c1c(F)ccc(OCCCCBr)c1F	> 128 µg/mL	32 µg/mL (≈ 104 µM)	4 µg/mL (≈ 13 µM)	128 µg/mL (≈ 415 µM)	64 µg/mL	128 µg/mL (≈ 415 µM)	128 µg/mL (≈ 415 µM)	8 µg/mL (≈ 26 µM)	4 µg/mL (≈ 13 µM)	4 µg/mL	1 µg/mL
NC(=O)c1c(F)ccc(OCCCCCCCl)c1F	128 µg/mL (≈ 439 µM)	16 µg/mL (≈ 54.8 µM)	2 µg/mL (≈ 6.86 µM)	256 µg/mL (≈ 878 µM)	128 µg/mL	> 128 µg/mL	256 µg/mL (≈ 878 µM)	8 µg/mL (≈ 27.4 µM)	0.5 µg/mL (≈ 1.71 µM)	0.5 µg/mL	0.25 µg/mL
NC(=O)c1c(F)ccc(OC2CCCCC2)c1F	128 µg/mL (≈ 501 µM)	256 µg/mL (≈ 1000 µM)	128 µg/mL (≈ 501 µM)	128 µg/mL (≈ 501 µM)	64 µg/mL	> 128 µg/mL	128 µg/mL (≈ 501 µM)	256 µg/mL (≈ 1000 µM)	64 µg/mL (≈ 251 µM)	128 µg/mL	64 µg/mL
NC(=O)c1c(F)ccc(OC2CCCC2)c1F	128 µg/mL (≈ 531 µM)	256 µg/mL (≈ 1060 µM)	256 µg/mL (≈ 1060 µM)	128 µg/mL (≈ 531 µM)	64 µg/mL	> 128 µg/mL	128 µg/mL (≈ 531 µM)	512 µg/mL (≈ 2120 µM)	512 µg/mL (≈ 2120 µM)	256 µg/mL	256 µg/mL
NC(=O)c1c(F)ccc(OCCCCl)c1F	> 128 µg/mL	32 µg/mL (≈ 128 µM)	16 µg/mL (≈ 64.1 µM)	128 µg/mL (≈ 513 µM)	64 µg/mL	128 µg/mL (≈ 513 µM)	128 µg/mL (≈ 513 µM)	32 µg/mL (≈ 128 µM)	32 µg/mL (≈ 128 µM)	32 µg/mL	16 µg/mL
NC(=O)c1c(F)ccc(OCCCCCCl)c1F	128 µg/mL (≈ 461 µM)	32 µg/mL (≈ 115 µM)	16 µg/mL (≈ 57.6 µM)	128 µg/mL (≈ 461 µM)	64 µg/mL	64 µg/mL (≈ 230 µM)	128 µg/mL (≈ 461 µM)	16 µg/mL (≈ 57.6 µM)	4 µg/mL (≈ 14.4 µM)	16 µg/mL	2 µg/mL
CC(C)CCOc1ccc(F)c(C(N)=O)c1F	128 µg/mL (≈ 526 µM)	16 µg/mL (≈ 65.8 µM)	64 µg/mL (≈ 263 µM)	128 µg/mL (≈ 526 µM)	64 µg/mL	> 128 µg/mL	128 µg/mL (≈ 526 µM)	16 µg/mL (≈ 65.8 µM)	8 µg/mL (≈ 32.9 µM)	4 µg/mL	4 µg/mL
NC(=O)c1c(F)ccc(OCCCCCCBr)c1F	> 128 µg/mL	2 µg/mL (≈ 5.95 µM)	1 µg/mL (≈ 2.97 µM)	128 µg/mL (≈ 381 µM)	64 µg/mL	64 µg/mL (≈ 190 µM)	128 µg/mL (≈ 381 µM)	2 µg/mL (≈ 5.95 µM)	1 µg/mL (≈ 2.97 µM)	1 µg/mL	0.5 µg/mL
NC(=O)c1c(F)ccc(OCCCCCn2cnc3cc([N+](=O)[O-])ccc32)c1F	512 µg/mL (≈ 1270 µM)	1020 µg/mL (≈ 2530 µM)	512 µg/mL (≈ 1270 µM)	512 µg/mL (≈ 1270 µM)	256 µg/mL	1020 µg/mL (≈ 2530 µM)	512 µg/mL (≈ 1270 µM)	2050 µg/mL (≈ 5060 µM)	512 µg/mL (≈ 1270 µM)	–	32 µg/mL
CCCCC(CC)COc1ccc(F)c(C(N)=O)c1F (configuration not stated)	64 µg/mL (≈ 224 µM)	8 µg/mL (≈ 28 µM)	1 µg/mL (≈ 3.5 µM)	128 µg/mL (≈ 449 µM)	64 µg/mL	> 128 µg/mL	256 µg/mL (≈ 897 µM)	8 µg/mL (≈ 28 µM)	0.25 µg/mL (≈ 0.876 µM)	0.25 µg/mL	0.125 µg/mL
NC(=O)c1c(F)ccc(OCCBr)c1F	> 128 µg/mL	64 µg/mL (≈ 229 µM)	16 µg/mL (≈ 57.1 µM)	128 µg/mL (≈ 457 µM)	32 µg/mL	64 µg/mL (≈ 229 µM)	128 µg/mL (≈ 457 µM)	32 µg/mL (≈ 114 µM)	16 µg/mL (≈ 57.1 µM)	16 µg/mL	2 µg/mL
CC(C)Oc1ccc(F)c(C(N)=O)c1F	128 µg/mL (≈ 595 µM)	256 µg/mL (≈ 1190 µM)	256 µg/mL (≈ 1190 µM)	128 µg/mL (≈ 595 µM)	64 µg/mL	> 128 µg/mL	256 µg/mL (≈ 1190 µM)	256 µg/mL (≈ 1190 µM)	256 µg/mL (≈ 1190 µM)	128 µg/mL	128 µg/mL
NC(=O)c1c(F)ccc(OCCCCCBr)c1F	128 µg/mL (≈ 397 µM)	16 µg/mL (≈ 49.7 µM)	8 µg/mL (≈ 24.8 µM)	256 µg/mL (≈ 795 µM)	64 µg/mL	128 µg/mL (≈ 397 µM)	256 µg/mL (≈ 795 µM)	16 µg/mL (≈ 49.7 µM)	16 µg/mL (≈ 49.7 µM)	4 µg/mL	2 µg/mL
NC(=O)c1c(F)ccc(OCCCCCCn2cnc3ccccc32)c1F	256 µg/mL (≈ 686 µM)	256 µg/mL (≈ 686 µM)	512 µg/mL (≈ 1370 µM)	512 µg/mL (≈ 1370 µM)	256 µg/mL	512 µg/mL (≈ 1370 µM)	512 µg/mL (≈ 1370 µM)	1020 µg/mL (≈ 2740 µM)	256 µg/mL (≈ 686 µM)	128 µg/mL	128 µg/mL
NC(=O)c1c(F)ccc(OCCn2cnc3cc([N+](=O)[O-])ccc32)c1F	256 µg/mL (≈ 707 µM)	512 µg/mL (≈ 1410 µM)	256 µg/mL (≈ 707 µM)	512 µg/mL (≈ 1410 µM)	128 µg/mL	512 µg/mL (≈ 1410 µM)	256 µg/mL (≈ 707 µM)	1020 µg/mL (≈ 2830 µM)	64 µg/mL (≈ 177 µM)	256 µg/mL	32 µg/mL
CC(C)COc1ccc(F)c(C(N)=O)c1F	128 µg/mL (≈ 558 µM)	128 µg/mL (≈ 558 µM)	32 µg/mL (≈ 140 µM)	128 µg/mL (≈ 558 µM)	64 µg/mL	> 128 µg/mL	256 µg/mL (≈ 1120 µM)	64 µg/mL (≈ 279 µM)	64 µg/mL (≈ 279 µM)	16 µg/mL	32 µg/mL
NC(=O)c1c(F)ccc(OCc2nc3cc([N+](=O)[O-])ccc3[nH]2)c1F	256 µg/mL (≈ 735 µM)	256 µg/mL (≈ 735 µM)	512 µg/mL (≈ 1470 µM)	256 µg/mL (≈ 735 µM)	128 µg/mL	1020 µg/mL (≈ 2940 µM)	512 µg/mL (≈ 1470 µM)	512 µg/mL (≈ 1470 µM)	64 µg/mL (≈ 184 µM)	128 µg/mL	64 µg/mL
NC(=O)c1c(F)ccc(OCCCCCl)c1F	128 µg/mL (≈ 485 µM)	8 µg/mL (≈ 30.3 µM)	8 µg/mL (≈ 30.3 µM)	128 µg/mL (≈ 485 µM)	64 µg/mL	64 µg/mL (≈ 243 µM)	128 µg/mL (≈ 485 µM)	8 µg/mL (≈ 30.3 µM)	4 µg/mL (≈ 15.2 µM)	4 µg/mL	2 µg/mL
CCOCCC(=O)COc1ccc(F)c(C(N)=O)c1F	128 µg/mL (≈ 446 µM)	128 µg/mL (≈ 446 µM)	64 µg/mL (≈ 223 µM)	128 µg/mL (≈ 446 µM)	64 µg/mL	> 128 µg/mL	256 µg/mL (≈ 891 µM)	256 µg/mL (≈ 891 µM)	64 µg/mL (≈ 223 µM)	128 µg/mL	32 µg/mL
NC(=O)c1c(F)ccc(OCCCn2cnc3ccccc32)c1F	512 µg/mL (≈ 1550 µM)	512 µg/mL (≈ 1550 µM)	1020 µg/mL (≈ 3090 µM)	512 µg/mL (≈ 1550 µM)	512 µg/mL	1020 µg/mL (≈ 3090 µM)	512 µg/mL (≈ 1550 µM)	1020 µg/mL (≈ 3090 µM)	1020 µg/mL (≈ 3090 µM)	256 µg/mL	512 µg/mL
NC(=O)c1c(F)ccc(O)c1F	4100 µg/mL (≈ 23700 µM)	512 µg/mL (≈ 2960 µM)	1020 µg/mL (≈ 5920 µM)	512 µg/mL (≈ 2960 µM)	512 µg/mL	> 4100 µg/mL	512 µg/mL (≈ 2960 µM)	1020 µg/mL (≈ 5920 µM)	1020 µg/mL (≈ 5920 µM)	2050 µg/mL	1020 µg/mL
COc1cc(/C=C/C(=O)CC(=O)/C=C/c2ccc(O)c(OC)c2)ccc1O [CURCUMIN]	> 4100 µg/mL	4100 µg/mL (≈ 11100 µM)	2050 µg/mL (≈ 5560 µM)	4100 µg/mL (≈ 11100 µM)	256 µg/mL	> 4100 µg/mL	512 µg/mL (≈ 1390 µM)	4100 µg/mL (≈ 11100 µM)	32 µg/mL (≈ 86.9 µM)	1020 µg/mL	16 µg/mL
CCC(C)Oc1ccc(F)c(C(N)=O)c1F (configuration not stated)	128 µg/mL (≈ 558 µM)	128 µg/mL (≈ 558 µM)	64 µg/mL (≈ 279 µM)	128 µg/mL (≈ 558 µM)	64 µg/mL	> 128 µg/mL	128 µg/mL (≈ 558 µM)	128 µg/mL (≈ 558 µM)	128 µg/mL (≈ 558 µM)	32 µg/mL	128 µg/mL
